Screening results: PubChem, Sanford-Burnham Center for Chemical Genomics
Sampled rows, rich in hits. Any-hit rate of the full collection: about 1.5%.
APJ agonist: activates the human apelin receptor APJ. 0.11% of 330,000 active. CHO-K1 APJ PathHunter beta-arrestin, luminescence; 0% DMSO wells, 100% apelin. activation, % at 20 µM. P35414;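 active means activation more than six SD over the plate average, tested at 20 µM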
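Assay system – PathHunter CHO-K1 APJ (AGTRL-1) beta-arrestin reporter cells · Compound – one dose, 20 µM compound, 1% DMSO · Timing – compound 90 min 25 °C, reagent 1 h · Measured by – luminescence from split beta-galactosidase complementation, Galacton Star/Emerald II substrate · Measure – beta-arrestin recruitment to APJ as agonist activity, luminescent signal · Benchmarks – DMSO vs Apelin-13 10 nM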
CCR6 antag: blocks CCL20-driven beta-arrestin recruitment at human CCR6; inhibition, % at 20 µM; 0.49% of 340,000 active; P51684; CHO-K1 CCR6 PathHunter beta-arrestin, luminescence, CCL20-stimulated;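 active means compounds whose inhibition of the agonist-driven luminescence signal at 20 µM reaches about 50%, limit read from the data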;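 further: cells stimulated with CCL20 at 14 nM final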
Target sequence (P51684 whole entry, looked up): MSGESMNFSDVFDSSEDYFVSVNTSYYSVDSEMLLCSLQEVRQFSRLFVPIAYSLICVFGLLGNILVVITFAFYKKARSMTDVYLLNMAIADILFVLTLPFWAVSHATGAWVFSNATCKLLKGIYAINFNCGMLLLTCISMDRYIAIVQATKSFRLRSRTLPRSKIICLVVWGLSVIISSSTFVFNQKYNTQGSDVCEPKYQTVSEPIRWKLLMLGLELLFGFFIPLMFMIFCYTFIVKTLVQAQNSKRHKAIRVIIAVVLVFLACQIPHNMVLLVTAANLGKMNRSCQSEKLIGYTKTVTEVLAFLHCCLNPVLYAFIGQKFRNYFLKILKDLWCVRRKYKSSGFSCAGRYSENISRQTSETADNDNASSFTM
EBI2 antag: antagonists of human EBI2 receptor | EBI2 beta-arrestin recruitment, luminescence, 7a,25-OHC stimulated | inhibition, % at 5 µM | 0.81% of 360,000 active | AID 651636; in the data active means inhibition above about 38%;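 further: enzyme fragment complementation signal reports receptor beta-arrestin coupling in cells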
APJ antag: blocks the human apelin receptor APJ; P35414; 0.32% of 330,000 active; AID 2521; CHO-K1 APJ beta-arrestin complementation, luminescence; inhibition, % at 20 µM;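 active means inhibition above about 40% at 20 µM, limit read from the data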;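 further: cells challenged with 10 nM apelin-13 agonist together with compound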
CXCR6 inh: blocks human CXCR6 beta-arrestin recruitment. CHO-K1 PathHunter CXCR6 beta-arrestin, luminescence. 0.36% of 360,000 active. AID 602244. inhibition, % at 20 µM. O00574; in the data active means inhibition above about 34%, passing the limit was not always enough;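 further: antagonist mode with CXCL16 agonist at 10 nM final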
APJ antag confirm: APJ receptor antagonism confirmation. inhibition, % at 20 µM. shares compounds with APJ antag. 66% of 950 active. AID 2766. APJ beta-arrestin recruitment, luminescence, antagonist mode; in the data active means inhibition above about 50%
A number is an active result; n = inactive; x = not tested or not shown.

SMILES	APJ agonist	CCR6 antag	EBI2 antag	APJ antag	CXCR6 inh	APJ antag confirm
Cc1cc(NC(=O)CCN2CCN(C/C=C/c3ccccc3)CC2)ccc1Br	n	n	n	n	n	x
CCCC(C)NC(=O)COc1ccc(S(=O)(=O)N2CCCC2)cc1 (configuration not stated)	n	n	n	n	n	x
CC(C)(C)c1ccc(C(=O)NNC(=O)CCC(=O)Nc2ccccc2)cc1	n	n	n	n	n	x
FC(F)(F)c1cccc(Sc2nc(-c3ccccc3)nnc2C(F)(F)F)c1	n	n	n	43	46	91
Cc1ccc(NC(=O)CCC(=O)c2cccs2)c(O)c1	n	n	n	n	n	x
N#CC(c1ccccc1O)N1N=C(c2ccccc2)CC1c1ccccc1 (configuration not stated)	n	54	n	67	n	n
O=C(Nc1ccccc1)Nc1ncc(C(F)(F)F)cc1Cl	x	x	n	x	n	x
COc1ccc(CN2CCN(Cc3ccc(C(F)(F)F)cc3)CC2)cc1	n	n	n	n	n	x
COc1ccc(CNc2oc(COc3ccccc3Cl)nc2C#N)cc1	n	n	n	n	n	x
Cc1ccccc1-n1c(Cn2c(=O)sc3ccccc32)nnc1SCC(=O)N1CCOCC1	n	n	n	52.0	n	n
Fc1ccc(NC(=S)NCCN2CCOCC2)c(F)c1F	n	n	n	n	n	x
O=C(NCc1cc(Cl)cc(Cl)c1)c1csc([C@@H]2C[C@H](O)[C@@H](CO)O2)n1	x	x	n	x	n	x
O=S(=O)(O)c1cc(O)c(N=Nc2ccc(O)cc2O)c2ccccc12	x	61.6	n	x	39.3	x
CN(C)CC(=O)c1ccc(-c2ccccc2)cc1	n	n	n	46	n	73
COC(=O)c1cc(=O)n(Cc2cccs2)c(=Nc2ccc(F)cc2)s1	n	n	n	n	n	x
COc1ccc(C)cc1NC(=O)COC(=O)C1CC1	n	n	n	41	n	n
CCOC(=O)C1=C(CCl)NC(=O)NC1c1ccc2c(c1)OCO2 (configuration not stated)	n	n	n	n	n	x
CN1CCN(C(c2ccc(C(F)(F)F)cc2)c2cc(Cl)c3cccnc3c2O)CC1 (configuration not stated)	n	x	x	n	x	x
CCOC(=O)c1ccccc1NC(=O)COC(=O)CSC(C)C(=O)Nc1cc(C)on1 (configuration not stated)	n	n	n	n	n	x
Cn1c(=O)c(C(=S)NC(=O)C2CC2)c(N)n(Cc2ccccc2)c1=O	n	x	x	42	x	72
COc1ccc(NC(=O)C(c2ccc(C#N)cc2)n2c(=O)c(-c3cc4ccccc4[nH]3)nc3ccccc32)cc1 (configuration not stated)	x	x	n	x	x	x
CC(C)C[C@H]1CN([C@@H](Cc2ccc(O)cc2)CN2CCCC2CN2C(=S)NC[C@@H]2Cc2ccccc2)C(=S)N1CC1CCCCC1 (some centres not stated)	x	x	n	x	n	x
O=C(C1=C(Nc2ccccc2)c2ccccc2S(=O)(=O)N1)c1ccccc1	n	69.9	n	45.1	n	72.5
COc1cc(/C=C2\CC/C(=C\c3cc(OC)c(OC)c(OC)c3)C2=O)cc(OC)c1OC	n	n	n	n	n	x
O=S(=O)(Nc1cccc2cccnc12)c1ccc(S(=O)(=O)N2CCCC2)cc1	n	n	n	67.7	n	n
SMILES	APJ agonist	CCR6 antag	EBI2 antag	APJ antag	CXCR6 inh	APJ antag confirm
CCOc1ccc(C(=O)NC(=S)Nc2cccnc2)cc1[N+](=O)[O-]	n	n	n	43.1	n	n
CCOc1ccc(CCNC(=O)c2cccnc2N2CCCC2)cc1OCC	n	n	n	58.3	n	51.7
Cn1c(=O)c2c(nc(N3CCc4ccccc4C3)n2C)n(C)c1=O	n	n	n	n	n	x
Cc1cc(C)n2c(SC(C)C(=O)NC3(C#N)CCCCC3)nnc2n1 (configuration not stated)	n	n	n	n	n	x
CCN1C(=O)[C@H]2[C@@H](c3ccc(-c4ccc(OC)cc4)cc3)N3CCCC[C@@]3(C(=O)OC)[C@H]2C1=O	n	n	n	n	n	x
C=CCN(CC=C)Cc1cc(=O)oc2ccc3ccccc3c12	x	x	n	x	n	x
Cc1cccc(COc2ccc(/C=N/NC(=O)c3nnn(-c4nonc4N)c3C)cc2)c1	n	n	n	n	n	x
COc1cccc(NC(=O)c2cc3c(=O)n4ccccc4nc3n(CC(C)C)c2=N)c1	n	n	n	41	n	n
CC1=Nc2ccccc2/C1=C/c1sc(=N)n(-c2nccs2)c1O	n	n	n	46.3	n	52.8
O=S1(=O)Nc2c(ccc3cccnc23)-c2ccccc21	n	60.7	n	52.6	42.3	n
CN1/C(=C\C=C2/SC(=S)N(CC(=O)O)C2=O)C(C)(C)c2ccccc21	n	58.8	n	50.9	45.3	92.9
Cn1nnc(NC(=S)NC(=O)c2cccc3ccccc23)n1	n	n	n	51	n	86
CCc1ccc(NC(=O)c2ccc(C3SCC(=O)N3CCc3ccccc3)cc2)cc1 (configuration not stated)	n	n	n	62	n	n
Cc1oc(C(C)(C)C)cc1C(=O)N1CCN(c2ncccc2C(F)(F)F)CC1	n	n	n	n	n	x
COc1cccc(C(=O)NNS(=O)(=O)c2ccccc2)c1	x	x	n	x	n	x
COc1cc2c3nnc(-c4ccc(F)cc4)c-3cn(Cc3ccc(F)cc3)c2cc1OC	n	n	n	n	n	x
Nc1c(N2CCCC2)c2ccccc2oc1=O	n	55.0	n	70.5	n	83.2
CC1(C)Cc2nc3sc4c(=O)n(Cc5ccccc5)cnc4c3cc2CS1	n	n	n	59.0	n	n
C=CCNc1nc2ccccc2nc1NS(=O)(=O)c1ccc(Cl)cc1	n	n	n	n	n	x
O=C(CCCC(=O)OCC(=O)c1ccc(Cl)cc1Cl)Nc1cc(C(F)(F)F)ccc1Cl	n	72	n	43	n	55
O=[N+]([O-])c1ccc(O)c(-c2nc(-c3ccccc3)c(-c3cccs3)[nH]2)c1	n	n	n	42	n	54
CCOC(=O)c1c(C)nc2sc(C(=O)Nc3ccc(C(C)=O)cc3)c(N)c2c1-c1ccc(OC)cc1	n	n	n	51.1	n	n
Cc1nnsc1C(=O)NNc1ccc(C(C)(C)C)cc1	n	n	n	59.1	n	146.4
CCCCC(CC)CO (configuration not stated)	n	n	n	n	n	x
CCOC(=O)c1nnc2c(Br)c(-c3ccccc3)nn2c1C	n	n	n	44	n	n
SMILES	APJ agonist	CCR6 antag	EBI2 antag	APJ antag	CXCR6 inh	APJ antag confirm
CCn1c(SCC(=O)N(C)Cc2ccc(OC)c(F)c2)nc2cc(S(N)(=O)=O)ccc21	n	n	n	n	n	x
CC(C)(C)NC(=O)N1CCN(c2ncccc2C(F)(F)F)CC1	n	n	n	n	n	x
OCCN1C[C@H](O)[C@@H](O)[C@H](O)[C@H]1CO	n	x	x	43.2	x	65.1
COc1ccc(C(OCC(O)CNCCc2ccc(S(N)(=O)=O)cc2)c2ccc(OC)cc2)cc1 (configuration not stated)	n	n	n	n	n	x
COc1cc(/C=C(\C#N)C(=O)c2ccc(O)c(O)c2)cc(I)c1O	n	57.3	n	42.4	n	59.9
Nc1nnc(SCC(=O)Nc2ccc(Cl)c(C(=O)O)c2)s1	n	n	n	45.5	n	n
